Reference: ChEMBL document CHEMBL1148443, “Importance of phenolic address groups in opioid kappa receptor selective antagonists” (J Med Chem, 2004)
pKi: −log10 of the molar value.

Key:
[1] = target: Delta-type opioid receptor (Rattus norvegicus, UniProt P33533); assay: Binding affinity of compound for opioid receptor delta 1 was determined using [3H]DADLE as radioligand from rat brain tissue
In short: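 Competitive binding assays. Mu and delta receptors came from rat brain membranes. Kappa receptors came from guinea pig caudate membranes. Test compounds displaced the receptor-selective radioligand.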

[2] = target: Kappa-type opioid receptor (Cavia porcellus, UniProt P41144); assay: Binding affinity of compound for Opioid receptor kappa 1 was determined using [3H]U-69593 as radioligand from guinea pig caudate
In short: (§1)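 Competitive binding assays. Mu and delta receptors came from rat brain membranes. Kappa receptors came from guinea pig caudate membranes.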

Cavia porcellus [3] = species on record: Cavia porcellus; assay: Functional antagonism was obtained by the ability of compound to inhibit stimulation of [35S]GTP gamma S binding produced by selective agonists U69,593 in guinea pig caudate membranes
Cavia porcellus [4] = species on record: Cavia porcellus; assay: Functional antagonism was obtained by the ability of compound to inhibit stimulation of [35S]GTP gamma S binding produced by selective agonists DAMGO in guinea pig caudate membranes
Cavia porcellus [5] = species on record: Cavia porcellus; assay: Functional antagonism was obtained by the ability of compound to inhibit stimulation of [35S]GTP gamma S binding produced by selective agonists SNC-80 in guinea pig caudate membranes
[6] = target: Opioid receptors; mu & kappa (Homo sapiens) (UniProt P41145+P35372); assay: Selectivity of compound for mu opioid receptor to that of kappa opioid receptor; format: protein assay
[7] = target: Opioid receptors; delta & kappa (Homo sapiens) (UniProt P41145+P41143); assay: Selectivity of compound for delta opioid receptor to that of kappa opioid receptor; format: protein assay
Mu-type opioid receptor = Mu-type opioid receptor (Rattus norvegicus, UniProt P33535); assay: Binding affinity of compound for Opioid receptor mu 1 was determined using [3H]DAMGO as radioligand from rat brain tissue; in short: as §1
Chain of Mu-type opioid receptor (P33535 whole entry): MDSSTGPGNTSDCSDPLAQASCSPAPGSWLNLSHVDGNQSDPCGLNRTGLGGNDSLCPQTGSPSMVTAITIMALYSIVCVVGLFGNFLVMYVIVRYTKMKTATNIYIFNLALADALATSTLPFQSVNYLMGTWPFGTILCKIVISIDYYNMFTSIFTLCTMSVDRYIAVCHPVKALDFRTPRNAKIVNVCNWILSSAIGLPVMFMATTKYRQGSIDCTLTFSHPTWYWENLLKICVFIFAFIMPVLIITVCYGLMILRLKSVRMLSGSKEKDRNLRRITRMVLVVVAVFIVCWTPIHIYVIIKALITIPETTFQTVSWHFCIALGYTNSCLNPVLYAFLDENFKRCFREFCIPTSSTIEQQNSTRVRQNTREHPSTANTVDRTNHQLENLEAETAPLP

Chain of Opioid receptors; mu & kappa (Homo sapiens) (P35372 whole entry, looked up): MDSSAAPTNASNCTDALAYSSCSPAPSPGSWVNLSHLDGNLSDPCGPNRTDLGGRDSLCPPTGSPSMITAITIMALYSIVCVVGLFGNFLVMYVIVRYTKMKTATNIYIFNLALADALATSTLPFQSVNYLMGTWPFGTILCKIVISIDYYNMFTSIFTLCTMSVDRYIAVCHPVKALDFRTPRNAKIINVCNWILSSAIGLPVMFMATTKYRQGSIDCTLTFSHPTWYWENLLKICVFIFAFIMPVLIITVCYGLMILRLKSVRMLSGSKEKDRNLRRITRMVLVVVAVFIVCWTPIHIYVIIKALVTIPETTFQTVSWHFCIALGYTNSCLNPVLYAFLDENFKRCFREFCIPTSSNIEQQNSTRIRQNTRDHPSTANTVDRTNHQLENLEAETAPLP
Chain of Opioid receptors; mu & kappa (Homo sapiens) (P41145 whole entry, looked up): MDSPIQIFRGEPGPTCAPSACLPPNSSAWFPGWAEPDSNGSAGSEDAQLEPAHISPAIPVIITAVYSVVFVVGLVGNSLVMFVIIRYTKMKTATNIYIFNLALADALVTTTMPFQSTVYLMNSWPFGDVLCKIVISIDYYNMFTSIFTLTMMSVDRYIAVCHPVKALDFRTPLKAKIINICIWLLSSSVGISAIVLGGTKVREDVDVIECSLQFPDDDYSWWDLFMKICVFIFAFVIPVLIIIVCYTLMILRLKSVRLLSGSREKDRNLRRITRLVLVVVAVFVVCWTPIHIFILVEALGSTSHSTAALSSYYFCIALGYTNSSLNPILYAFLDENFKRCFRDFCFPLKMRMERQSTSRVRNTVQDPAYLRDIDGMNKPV
Chain of Opioid receptors; delta & kappa (Homo sapiens) (P41143 whole entry, looked up): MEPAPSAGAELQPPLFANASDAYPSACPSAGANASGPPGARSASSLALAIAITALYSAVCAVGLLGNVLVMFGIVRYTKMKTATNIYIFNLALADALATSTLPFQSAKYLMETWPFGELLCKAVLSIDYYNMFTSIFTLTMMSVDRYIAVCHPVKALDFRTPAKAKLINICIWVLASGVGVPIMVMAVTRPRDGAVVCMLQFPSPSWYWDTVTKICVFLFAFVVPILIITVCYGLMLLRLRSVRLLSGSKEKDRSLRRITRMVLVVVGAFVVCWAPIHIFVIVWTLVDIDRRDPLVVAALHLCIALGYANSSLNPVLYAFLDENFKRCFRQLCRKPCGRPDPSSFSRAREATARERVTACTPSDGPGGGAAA
Chain of Opioid receptors; delta & kappa (Homo sapiens) (P41145 whole entry, looked up): as the sequence (P41145 whole entry, looked up) above
Chain of Delta-type opioid receptor (P33533 whole entry): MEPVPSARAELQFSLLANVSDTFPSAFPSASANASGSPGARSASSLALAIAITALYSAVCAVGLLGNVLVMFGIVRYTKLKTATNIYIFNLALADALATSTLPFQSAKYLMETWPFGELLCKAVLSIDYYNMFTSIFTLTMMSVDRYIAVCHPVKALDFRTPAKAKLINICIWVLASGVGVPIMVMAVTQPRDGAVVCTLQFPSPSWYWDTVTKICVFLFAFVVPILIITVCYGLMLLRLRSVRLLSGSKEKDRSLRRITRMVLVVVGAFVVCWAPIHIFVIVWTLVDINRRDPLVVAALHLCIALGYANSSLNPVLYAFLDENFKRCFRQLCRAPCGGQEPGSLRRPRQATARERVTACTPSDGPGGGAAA
Chain of Kappa-type opioid receptor (P41144 whole entry): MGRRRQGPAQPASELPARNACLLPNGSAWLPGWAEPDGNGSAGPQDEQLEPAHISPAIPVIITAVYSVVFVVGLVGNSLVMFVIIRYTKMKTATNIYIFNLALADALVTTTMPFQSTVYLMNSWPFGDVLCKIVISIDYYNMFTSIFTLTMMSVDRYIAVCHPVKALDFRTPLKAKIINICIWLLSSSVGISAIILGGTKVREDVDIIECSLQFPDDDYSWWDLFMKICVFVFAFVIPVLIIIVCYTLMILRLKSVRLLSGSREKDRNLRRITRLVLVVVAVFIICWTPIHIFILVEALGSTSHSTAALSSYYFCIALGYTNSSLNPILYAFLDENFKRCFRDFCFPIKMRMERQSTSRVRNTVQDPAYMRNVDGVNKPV

Row | Compound | pKi [1] | pKi [2] | pKi (Cavia porcellus [3]) | pKi (Cavia porcellus [4]) | pKi (Cavia porcellus [5]) | Selectivity [6] | Selectivity [7] | pKi (Mu-type opioid receptor)
1 | Oc1ccc2c3c1O[C@H]1c4[nH]c5c(c4C[C@@]4(O)[C@@H](C2)N(CC2CC2)CC[C@]314)C[C@@]1(O)[C@H]2Cc3ccc(O)c4c3[C@@]1(CCN2CC1CC1)[C@H]5O4 [NORBINALTORPHIMINE] | 6.96 | 8.88 | – | – | – | – | – | –
2 | Oc1ccc2c3c1O[C@H]1c4[nH]c5c(c4C[C@@]4(O)[C@@H](C2)N(CC2CC2)CC[C@]314)C[C@@]1(O)[C@H]2Cc3ccc(O)c4c3[C@@]1(CCN2CC1CC1)[C@H]5O4 (relative stereo) [NORBINALTORPHIMINE] | – | – | 10.42 | 7.78 | – | – | – | –
3 | CC(C)[C@@H](CN1CC[C@@](C)(c2cccc(O)c2)[C@@H](C)C1)NC(=O)[C@H]1Cc2ccccc2CN1 | – | – | 7.94 | 7.16 | 6.67 | 369 | > 2330 | –
4 | CC(C)[C@@H](CN1CC[C@@](C)(c2cccc(O)c2)[C@@H](C)C1)NC(=O)CCc1ccccc1 | < 5.30 | 6.35 | – | – | – | 2 | 11 | 6.02
5 | CC(C)[C@@H](CN1CC[C@@](C)(c2cccc(O)c2)[C@@H](C)C1)NC(=O)CCc1ccc(O)cc1 | – | – | 8.33 | 8.14 | 6.35 | 45 | > 885 | –
6 | CC(C)[C@@H](CN1CC[C@@](C)(c2cccc(O)c2)[C@@H](C)C1)NC(=O)[C@H]1Cc2ccc(O)cc2CN1 [JDTIC] | – | – | 10.70 | 8.67 | < 6.52 | 12 | 940 | –
